Experimental data as given in ChEMBL document CHEMBL1156246 (J Med Chem, 2009).
Activity calls are given as the source filed them. The rule behind the calls is not given here.

Tested on: Mus musculus
Test: Anticonvulsant activity in ip dosed albino mouse assessed as protection against subcutaneous metrazole-induced seizures
Format: functional, organism-based
Conditions: not given
In short: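 Male albino Carworth Farms No. 1 mice, dosed intraperitoneally; subcutaneous metrazol seizure model run by previously reported methods under the NIH Anticonvulsant Screening Program; protection against seizures scored.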

Structure (SMILES) | Activity
C#Cc1ccc(CNC(=O)[C@H](COC)NC(C)=O)cc1 | inactive
C#CCOC[C@@H](NC(C)=O)C(=O)NCc1ccccc1 | inactive
CC(=O)N[C@H](CO)C(=O)NCc1ccc(N=C=S)cc1 | inactive
CCCC(CCC)C(=O)[O-].[Na+] [VALPROATE SODIUM] | inactive
CC(=O)N[C@@H](COCCN=[N+]=[N-])C(=O)NCc1ccc(N=C=S)cc1 | inactive
COC[C@@H](NC(C)=O)C(=O)NCc1ccccc1 [LACOSAMIDE] | inactive
C#Cc1ccc(CNC(=O)[C@H](COCCN=C=S)NC(C)=O)cc1 | inactive
C#CCOC[C@H](NC(C)=O)C(=O)NCc1ccc(N=C=S)cc1 | inactive
CC(=O)N[C@H](COCCN=[N+]=[N-])C(=O)NCc1ccccc1 | inactive

Tested on: Rattus norvegicus
Test: Protective index, ratio of TD50 for po dosed Sprague-Dawley rat to ED50 for protection against maximal electroshock-induced seizures in po dosed Sprague-Dawley rat
Format: functional
Conditions: not given

Structure (SMILES) | Ratio TD50/ED50
C#CCOC[C@@H](NC(C)=O)C(=O)NCc1ccccc1 | >63
CC(=O)N[C@H](CO)C(=O)NCc1ccc(N=C=S)cc1 | >59

Target: Dihydropyrimidinase-related protein 2 (Mus musculus) (UniProt O08553)
Test: Binding affinity to CRMP2 in ICR mouse brain […] at 5 uM by Western blot analysis in presence of rhodamine-containing 4-(3,6,9,12-tetraoxapentadec-14-ynylcarbamoyl)-2-(3,6-bis(dimethylamino)xanthylium-9-yl)benzoate
Format: tissue-based
Conditions: not given
In short: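 Soluble brain proteome from male 2-month ICR mice was Dounce-homogenized in 50 mM HEPES pH 7.4. It was spun at 1200 × g for 12 min, then at 100,000 × g for 1 h at 4 °C, and exchanged into pH 8.0 HEPES. Aliquots (2.0 mg/mL protein) got 5 μM agent for 30 min at RT. Click reaction used rhodamine-alkyne 50 μM, TCEP 1 mM, TBTA 200 μM, CuSO4 1 mM, 1 h RT. Read-out: SDS-PAGE, in-gel fluorescence (ex 555/em 580 nm).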

Structure (SMILES) | Activity
CC(=O)N[C@@H](COCCN=[N+]=[N-])C(=O)NCc1ccc(N=C=S)cc1 | Active

Tested on: Rattus norvegicus
Test: Anticonvulsant activity in po dosed Sprague-Dawley rat assessed as protection against subcutaneous metrazole-induced seizures
Format: functional, organism-based
Conditions: not given
In short: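 Male albino Sprague-Dawley rats, oral dosing; subcutaneous metrazol seizure test by previously reported methods within the NIH Anticonvulsant Screening Program.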

Structure (SMILES) | Activity
C#Cc1ccc(CNC(=O)[C@H](COC)NC(C)=O)cc1 | inactive
C#CCOC[C@@H](NC(C)=O)C(=O)NCc1ccccc1 | inactive
CC(=O)N[C@H](CO)C(=O)NCc1ccc(N=C=S)cc1 | inactive
CCCC(CCC)C(=O)[O-].[Na+] [VALPROATE SODIUM] | inactive
CC(=O)N[C@@H](COCCN=[N+]=[N-])C(=O)NCc1ccc(N=C=S)cc1 | inactive
COC[C@@H](NC(C)=O)C(=O)NCc1ccccc1 [LACOSAMIDE] | inactive
C#Cc1ccc(CNC(=O)[C@H](COCCN=C=S)NC(C)=O)cc1 | inactive
C#CCOC[C@H](NC(C)=O)C(=O)NCc1ccc(N=C=S)cc1 | inactive
CC(=O)N[C@H](COCCN=[N+]=[N-])C(=O)NCc1ccccc1 | inactive

Tested on: Rattus norvegicus
Test: Neurotoxicity in po dosed Sprague-Dawley rat assessed as time of peak effect by rotarod test
Format: toxicity, organism-based
Conditions: in vivo

Structure (SMILES) | Time [h]
CCCC(CCC)C(=O)[O-].[Na+] [VALPROATE SODIUM] | 0.5
COC[C@@H](NC(C)=O)C(=O)NCc1ccccc1 [LACOSAMIDE] | 0.5

Tested on: Mus musculus
Test: Anticonvulsant activity against maximal electroshock-induced seizures in ip dosed albino mouse assessed as time of peak effect
Format: functional
Conditions: not given

Structure (SMILES) | Time [h]
C#Cc1ccc(CNC(=O)[C@H](COC)NC(C)=O)cc1 | 0.5
C#CCOC[C@@H](NC(C)=O)C(=O)NCc1ccccc1 | 0.25
CC(=O)N[C@H](CO)C(=O)NCc1ccc(N=C=S)cc1 | 0.5
CCCC(CCC)C(=O)[O-].[Na+] [VALPROATE SODIUM] | 0.25
CC(=O)N[C@@H](COCCN=[N+]=[N-])C(=O)NCc1ccc(N=C=S)cc1 | 0.25
COC[C@@H](NC(C)=O)C(=O)NCc1ccccc1 [LACOSAMIDE] | 0.5
CC(=O)N[C@H](COCCN=[N+]=[N-])C(=O)NCc1ccccc1 | 4

Tested on: Rattus norvegicus
Test: Anticonvulsant activity in po dosed Sprague-Dawley rat assessed as protection against maximal electroshock-induced seizures
Format: functional
Conditions: not given
In short: (§1)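 Male rodents screened through the NIH Anticonvulsant Screening Program: albino Carworth Farms No. 1 mice given compound ip, albino Sprague-Dawley rats given compound po. Maximal electroshock test: tonic hindlimb seizures were induced by corneal electrical stimulation. ED50 is given in mg/kg.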

Structure (SMILES) | ED50 [mg/kg]
C#CCOC[C@@H](NC(C)=O)C(=O)NCc1ccccc1 | 7.9
CC(=O)N[C@H](CO)C(=O)NCc1ccc(N=C=S)cc1 | 4.2
COC[C@@H](NC(C)=O)C(=O)NCc1ccccc1 [LACOSAMIDE] | 4.2
CC(=O)N[C@H](COCCN=[N+]=[N-])C(=O)NCc1ccccc1 | > 40

Tested on: Mus musculus
Test: Anticonvulsant activity in ip dosed albino mouse assessed as protection against maximal electroshock-induced seizures
Format: functional
Conditions: not given
In short: as §1

Structure (SMILES) | ED50 [mg/kg]
C#Cc1ccc(CNC(=O)[C@H](COC)NC(C)=O)cc1 | > 300
C#CCOC[C@@H](NC(C)=O)C(=O)NCc1ccccc1 | 16
CC(=O)N[C@H](CO)C(=O)NCc1ccc(N=C=S)cc1 | 24
CCCC(CCC)C(=O)[O-].[Na+] [VALPROATE SODIUM] | 270
CC(=O)N[C@@H](COCCN=[N+]=[N-])C(=O)NCc1ccc(N=C=S)cc1 | 100
C#CCOC[C@H](NC(C)=O)C(=O)NCc1ccc(N=C=S)cc1 | > 300
CC(=O)N[C@H](COCCN=[N+]=[N-])C(=O)NCc1ccccc1 | 100

Tested on: not listed separately
Test: Neurotoxicity in po dosed Sprague-Dawley rat by rotarod test
Format: toxicity, organism-based
Conditions: in vivo

Structure (SMILES) | TD50 [mg/kg]
C#CCOC[C@@H](NC(C)=O)C(=O)NCc1ccccc1 | > 500
CC(=O)N[C@H](CO)C(=O)NCc1ccc(N=C=S)cc1 | > 250
COC[C@@H](NC(C)=O)C(=O)NCc1ccccc1 [LACOSAMIDE] | > 250
CC(=O)N[C@H](COCCN=[N+]=[N-])C(=O)NCc1ccccc1 | > 30

Target: Dihydropyrimidinase-related protein 2 (Mus musculus) (UniProt O08553)
Test: Binding affinity to CRMP2 in ICR mouse brain […] at 5 uM by Western blot analysis in presence of rhodamine-containing 4-(3-azidopropylcarbamoyl)-2-(3,6-bis(dimethylamino)xanthylium-9-yl)benzoate
Format: tissue-based
Conditions: not given

Structure (SMILES) | Activity
C#Cc1ccc(CNC(=O)[C@H](COCCN=C=S)NC(C)=O)cc1 | inactive
C#CCOC[C@H](NC(C)=O)C(=O)NCc1ccc(N=C=S)cc1 | Active

Tested on: Mus musculus
Test: Anticonvulsant activity against 6 Hz electric shock-induced seizures in ip dosed albino mouse assessed as time of peak effect
Format: functional
Conditions: not given

Structure (SMILES) | Time [h]
C#CCOC[C@@H](NC(C)=O)C(=O)NCc1ccccc1 | 0.5
CC(=O)N[C@H](COCCN=[N+]=[N-])C(=O)NCc1ccccc1 | 0.5

Tested on: Mus musculus
Test: Neurotoxicity in ip dosed albino mouse assessed as time of peak effect by rotarod test
Format: toxicity, organism-based
Conditions: in vivo

Structure (SMILES) | Time [h]
C#Cc1ccc(CNC(=O)[C@H](COC)NC(C)=O)cc1 | 0.5
C#CCOC[C@@H](NC(C)=O)C(=O)NCc1ccccc1 | 0.25
CC(=O)N[C@H](CO)C(=O)NCc1ccc(N=C=S)cc1 | 0.25
CCCC(CCC)C(=O)[O-].[Na+] [VALPROATE SODIUM] | 0.25
COC[C@@H](NC(C)=O)C(=O)NCc1ccccc1 [LACOSAMIDE] | 0.25
CC(=O)N[C@H](COCCN=[N+]=[N-])C(=O)NCc1ccccc1 | 4

Tested on: not listed separately
Test: Neurotoxicity in ip dosed albino mouse by rotarod test
Format: toxicity, organism-based
Conditions: in vivo

Structure (SMILES) | TD50 [mg/kg]
C#Cc1ccc(CNC(=O)[C@H](COC)NC(C)=O)cc1 | 300
C#CCOC[C@@H](NC(C)=O)C(=O)NCc1ccccc1 | 59
CC(=O)N[C@H](CO)C(=O)NCc1ccc(N=C=S)cc1 | 47
CC(=O)N[C@@H](COCCN=[N+]=[N-])C(=O)NCc1ccc(N=C=S)cc1 | 300
C#CCOC[C@H](NC(C)=O)C(=O)NCc1ccc(N=C=S)cc1 | > 300
CC(=O)N[C@H](COCCN=[N+]=[N-])C(=O)NCc1ccccc1 | 100

Tested on: Mus musculus
Test: Protective index, ratio of TD50 for ip dosed albino mouse to ED50 for protection against maximal electroshock-induced seizures in ip dosed albino mouse
Format: functional
Conditions: not given

Structure (SMILES) | Ratio TD50/ED50
C#CCOC[C@@H](NC(C)=O)C(=O)NCc1ccccc1 | 3.7
CC(=O)N[C@H](CO)C(=O)NCc1ccc(N=C=S)cc1 | 2

Target: Dihydropyrimidinase-related protein 2 (Mus musculus) (UniProt O08553)
Test: Binding affinity to CRMP2 in ICR mouse brain […] at 5 uM by in-gel tryptic digestion analysis in presence of rhodamine-containing 4-(3-azidopropylcarbamoyl)-2-(3,6-bis(dimethylamino)xanthylium-9-yl)benzoate
Format: tissue-based
Conditions: not given
In short: (§2)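 Brain soluble fraction from male 2-month ICR mice was Dounce-homogenized in 50 mM HEPES pH 7.4 and spun at 1200 × g then 100,000 × g at 4 °C. The fraction was exchanged into HEPES pH 8.0 at 2.0 mg/mL, treated with agent (5 μM, 30 min, room temperature), then clicked to rhodamine-azide (50 μM) with TCEP 1 mM, TBTA 200 μM and CuSO4 1 mM for 1 h. After SDS-PAGE, the ~62 kDa band was trypsin-digested, iTRAQ-labelled and analysed by LC-MS/MS.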

Structure (SMILES) | Activity
C#CCOC[C@H](NC(C)=O)C(=O)NCc1ccc(N=C=S)cc1 | Active

Tested on: Mus musculus
Test: Anticonvulsant activity in ip dosed albino mouse assessed as protection against 6 Hz electric shock-induced seizures
Format: functional
Conditions: not given
In short: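 6 Hz psychomotor seizure test in mice dosed ip, with stimulation at 32 mA.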

Structure (SMILES) | ED50 [mg/kg]
C#CCOC[C@@H](NC(C)=O)C(=O)NCc1ccccc1 | 29
COC[C@@H](NC(C)=O)C(=O)NCc1ccccc1 [LACOSAMIDE] | 10
CC(=O)N[C@H](COCCN=[N+]=[N-])C(=O)NCc1ccccc1 | 44

Tested on: Rattus norvegicus
Test: Anticonvulsant activity against maximal electroshock-induced seizures in po dosed Sprague-Dawley rat assessed as time of peak effect
Format: functional
Conditions: not given

Structure (SMILES) | Time [h]
C#CCOC[C@@H](NC(C)=O)C(=O)NCc1ccccc1 | 0.5
CC(=O)N[C@H](CO)C(=O)NCc1ccc(N=C=S)cc1 | 4
CCCC(CCC)C(=O)[O-].[Na+] [VALPROATE SODIUM] | 0.5
COC[C@@H](NC(C)=O)C(=O)NCc1ccccc1 [LACOSAMIDE] | 0.5
CC(=O)N[C@H](COCCN=[N+]=[N-])C(=O)NCc1ccccc1 | 0.25

Target: Dihydropyrimidinase-related protein 2 (Mus musculus) (UniProt O08553)
Test: Binding affinity to CRMP2 in ICR mouse brain […] at 5 uM by mass spectrometry in presence of rhodamine-containing 4-(3-azidopropylcarbamoyl)-2-(3,6-bis(dimethylamino)xanthylium-9-yl)benzoate
Format: tissue-based
Conditions: not given
In short: as §2

Structure (SMILES) | Activity
C#CCOC[C@H](NC(C)=O)C(=O)NCc1ccc(N=C=S)cc1 | Active
